How the values were obtained:
[1] = system: Plasma; test: Plasma concentration in human treated with [14C]-labeled milnacipran hydrochloride at 100 mg, po measured at 4 hrs by HPLC analysis; assay type: ADME, organism-based; details: in vivo
Outline: (§1)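 Single oral 100 mg [14C] milnacipran hydrochloride in healthy men; blood taken into chilled K3EDTA tubes, plasma spun at ≥2,500 g for 10 min at 4°C and stored at -80°C. Pooled timepoint plasma was extracted and run on phenyl-hexyl HPLC, with 0.5-min fractions counted by LSC. Peak concentration = % of chromatogram radioactivity × pool radioactivity (ng equivalent of milnacipran/mL).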

[2] = system: Plasma; test: Plasma concentration in human treated with [14C]-labeled milnacipran hydrochloride at 100 mg, po measured at 3 hrs by HPLC analysis; assay type: ADME, organism-based; details: in vivo; outline: as §1
[3] = system: Plasma; test: Plasma concentration in human treated with [14C]-labeled milnacipran hydrochloride at 100 mg, po measured at 0.5 hrs by HPLC analysis; assay type: ADME, organism-based; details: in vivo; outline: as §1
[4] = system: Plasma; test: Plasma concentration in human treated with [14C]-labeled milnacipran hydrochloride at 100 mg, po measured at 12 hrs by HPLC analysis; assay type: ADME, organism-based; details: in vivo; outline: as §1
[5] = Drug excretion in human urine treated with [14C]-labeled milnacipran hydrochloride at 100 mg, po after 48 to 72 hrs by HPLC analysis; assay type: ADME, organism-based; details: in vivo
Outline: (§2)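 Healthy male subjects, single oral 100 mg [14C] milnacipran hydrochloride (1 μCi/mg) after breakfast; urine pooled by interval and kept at -80°C. Urine injected directly (200 µL) onto phenyl-hexyl HPLC, 35°C, gradient ammonium acetate pH 5/methanol at 1 mL/min, with radioactivity flow detection. Metabolite excretion = net peak radioactivity (% of chromatogram, background-subtracted) × urine radioactivity excreted (% of dose); four subjects without emesis, mean.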

[6] = Drug excretion in human urine treated with [14C]-labeled milnacipran hydrochloride at 100 mg, po after 24 to 48 hrs by HPLC analysis; assay type: ADME, organism-based; details: in vivo; outline: as §2
[7] = system: Plasma; test: Plasma concentration in human treated with [14C]-labeled milnacipran hydrochloride at 100 mg, po measured at 1 hr by HPLC analysis; assay type: ADME, organism-based; details: in vivo; outline: as §1
[8] = Drug excretion in human urine treated with [14C]-labeled milnacipran hydrochloride at 100 mg, po after 72 to 96 hrs by HPLC analysis; assay type: ADME, organism-based; details: in vivo; outline: as §2
[9] = system: Plasma; test: Plasma concentration in human treated with [14C]-labeled milnacipran hydrochloride at 100 mg, po measured at 6 hrs by HPLC analysis; assay type: ADME, organism-based; details: in vivo; outline: as §1
[10] = Drug excretion in human urine treated with [14C]-labeled milnacipran hydrochloride at 100 mg, po after 4 to 8 hrs by HPLC analysis; assay type: ADME, organism-based; details: in vivo; outline: as §2
[11] = system: Plasma; test: Plasma concentration in human treated with [14C]-labeled milnacipran hydrochloride at 100 mg, po measured at 1.5 hrs by HPLC analysis; assay type: ADME, organism-based; details: in vivo; outline: as §1
[12] = Drug excretion in human urine treated with [14C]-labeled milnacipran hydrochloride at 100 mg, po after 8 to 12 hrs by HPLC analysis; assay type: ADME, organism-based; details: in vivo; outline: as §2
[13] = Drug excretion in human urine treated with [14C]-labeled milnacipran hydrochloride at 100 mg, po up to 4 hrs by HPLC analysis; assay type: ADME, organism-based; details: in vivo; outline: as §2
[14] = Drug excretion in human urine treated with [14C]-labeled milnacipran hydrochloride at 100 mg, po after 0 to 96 hrs by HPLC analysis; assay type: ADME, organism-based; details: in vivo
[15] = system: Plasma; test: Plasma concentration in human treated with [14C]-labeled milnacipran hydrochloride at 100 mg, po measured at 2 hrs by HPLC analysis; assay type: ADME, organism-based; details: in vivo; outline: as §1
[16] = Retention time in human urine treated with [14C]-labeled milnacipran hydrochloride at 100 mg, po by HPLC analysis; assay type: ADME, organism-based; details: in vivo
Outline: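 Urine from subjects given oral 100 mg [14C] milnacipran hydrochloride was run on a Luna phenyl-hexyl column (250 x 4.6 mm) with guard column at 35°C. Elution used a gradient of ammonium acetate pH 5/water/methanol at 1 mL/min, with in-line radioactivity flow detection and UV at 220 nm.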

[17] = Drug excretion in human urine treated with [14C]-labeled milnacipran hydrochloride at 100 mg, po after 12 to 24 hrs by HPLC analysis; assay type: ADME, organism-based; details: in vivo; outline: as §2
[18] = Drug excretion in monkey urine at 60 mg/kg, po; assay type: ADME, organism-based, Macaca mulatta; design: dose 60 mg/kg, route oral; details: rhesus monkey, read-out: Drug excretion
[19] = Drug excretion in mouse urine at 100 mg/kg, po; assay type: ADME, organism-based; design: dose 100 mg/kg, route oral; details: read-out: Drug excretion
[20] = Drug excretion in rat urine at 100 mg/kg, po; assay type: ADME, organism-based; design: dose 100 mg/kg, route oral; details: read-out: Drug excretion
[21] = Half life in human at 100 mg, po by LC-MS/MS analysis; assay type: ADME, organism-based; details: in vivo
Outline: (§3)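 Plasma from healthy males after single oral 100 mg [14C] milnacipran hydrochloride, sampled 0.5–120 h. Unchanged drug quantified by validated LC-MS/MS with [2H10] internal standard, C8 column isocratic formic acid/water/methanol; linear 5–2000 ng/mL, LLOQ 5 ng/mL in 25 µL plasma. Non-compartmental analysis; values below LLOQ set to zero; subjects without emesis.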

[22] = Half life in human plasma; assay type: ADME, cell-free
[23] = Drug excretion in human urine; assay type: ADME; details: read-out: Drug excretion
[24] = Tmax in human at 100 mg, po by LC-MS/MS analysis; assay type: ADME, organism-based; details: in vivo; outline: as §3
[25] = AUC (0 to infinity) in human at 100 mg, po by LC-MS/MS analysis; assay type: ADME, organism-based; design: dose 100 mg, time infinity, route oral; details: plasma; outline: as §3
[26] = Tmax in human; assay type: ADME, organism-based; details: in vivo
[27] = AUC (0 to t) in human at 100 mg, po by LC-MS/MS analysis; assay type: ADME, organism-based; details: plasma; outline: as §3
[28] = Cmax in human at 100 mg, po by LC-MS/MS analysis; assay type: ADME, organism-based; design: dose 100 mg, route oral; details: in vivo; outline: as §3
[29] = Drug excretion in human urine treated with [14C]-labeled milnacipran hydrochloride at 100 mg, po up to 96 hrs by LC-SRM analysis; assay type: ADME, organism-based; details: in vivo
Outline: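 0–96 h urine pool analysed by chiral LC-SRM on Chirobiotic V column, ammonium formate-methanol mobile phase, 1 mL/min, column 20°C. Enantiomer proportion from peak areas corrected by urine standard ratio, multiplied by milnacipran excreted in the pool (% of dose).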

SMILES	Cp [1] [ng.Eq/ml]	Cp [2] [ng.Eq/ml]	Cp [3] [ng.Eq/ml]	Cp [4] [ng.Eq/ml]	Drug excretion [5]	Drug excretion [6] [%]	Cp [7] [ng.Eq/ml]	Drug excretion [8]	Cp [9] [ng.Eq/ml]	Drug excretion [10] [%]	Cp [11] [ng.Eq/ml]	Drug excretion [12] [%]	Drug excretion [13] [%]	Drug excretion [14] [%]	Cp [15] [ng.Eq/ml]	Retention_time [16] [min]	Drug excretion [17] [%]	Drug excretion [29] [%]	also measured
CCN(CC)C(=O)C1(c2ccccc2)CC1CNC(=O)O[C@@H]1O[C@H](C(=O)O)[C@@H](O)[C@H](O)[C@H]1O (some centres not stated)	–	–	–	–	–	–	–	–	–	–	–	–	–	–	–	–	–	–	dose excreted [18]: 1.6%; dose excreted [19]: 1%; dose excreted [20]: 0.1%
CCN(CC)C(=O)C1(c2ccccc2)CC1CN (racemic) [MILNACIPRAN]	214.21	208.01	33.92	87.22	1.47%	5.45	83.17	0.3%	186.82	14.42	156.73	7.17	15.54	54.71	178.93	35	10.87	54.7	half-life [21]: 8.9 h; half-life [22]: 8 h; dose excreted [23]: 50%; Tmax [24]: 3.5 h; AUC(0-inf) [25]: 2770 ng·h/mL; Tmax [26]: 2 h; AUC(0-t) [27]: 2340 ng·h/mL; Cmax [28]: 240 ng/mL
CCN(CC)C(=O)C1(c2ccccc2)CC1CN (stereo in doubt) [MILNACIPRAN]	–	–	–	–	–	–	–	–	–	–	–	–	–	–	–	–	–	23.5	–
CCN(CC)C(=O)[C@@]1(c2ccccc2)C[C@H]1CN [LEVOMILNACIPRAN]	–	–	–	–	–	–	–	–	–	–	–	–	–	–	–	–	–	31.2	–

More lines, main results first:

Cp [1] [ng.Eq/ml]	Cp [2] [ng.Eq/ml]	Cp [3] [ng.Eq/ml]	Cp [4] [ng.Eq/ml]	Drug excretion [5]	Drug excretion [6] [%]	Cp [7] [ng.Eq/ml]	Drug excretion [8]	Cp [9] [ng.Eq/ml]	Drug excretion [10] [%]	Cp [11] [ng.Eq/ml]	Drug excretion [12] [%]	Drug excretion [13] [%]	Drug excretion [14] [%]	Cp [15] [ng.Eq/ml]	Retention_time [16] [min]	Drug excretion [17] [%]	SMILES	Drug excretion [29] [%]	also measured
19.63	24.6	< 7.8	13.67	0.73%	1.36	< 7.8	0.06%	23.46	1.35	< 7.8	1.26	0.92	7.73	< 7.8	11	2.06	CCNC(=O)[C@@]1(c2ccccc2)CC1CN (some centres not stated)	–	–
234.38	195.72	26.57	50.79	0.19%	0.76	101.66	Below limit of detection	140.79	5.39	161.3	2.36	6.26	17.23	190.14	22	2.36	CCN(CC)C(=O)[C@]1(c2ccccc2)C[C@@H]1CNC(=O)O[C@@H]1O[C@H](C(=O)O)[C@@H](O)[C@H](O)[C@H]1O	–	–
17.49	16.42	< 7.8	< 7.8	Below limit of detection	0.28	< 7.8	Below limit of detection	< 7.8	0.64	< 7.8	0.37	0.55	2.14	< 7.8	24	0.58	CCN(CC)C(=O)[C@@]1(c2ccccc2)C[C@H]1CNC(=O)O[C@@H]1O[C@H](C(=O)O)[C@@H](O)[C@H](O)[C@H]1O	–	–

Source: ChEMBL document CHEMBL3526138, “Excretion and metabolism of milnacipran in humans after oral administration of milnacipran hydrochloride” (Drug Metab Dispos, 2012)
